Laboratory results: publication PMC6500982 (Cancer Science, 2019)

Assay: Safety and tolerability
Type: in vivo, human
In short: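 Patients (enrolled January 2015–February 2016) received oral test compound in four cohorts: 160, 320 or 480 mg QD, or 300 mg BID. Dosing continued until progression, unacceptable AEs or consent withdrawal. AEs were graded by CTCAE v4.0, alongside laboratory tests, vital signs and ECGs. The safety population was all patients receiving ≥1 dose.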

CC#CC(=O)N1CC[C@@H](n2c(=O)n(-c3ccc(Oc4ccccc4)cc3)c3c(N)ncnc32)C1 [tirabrutinib]
Gamma‐glutamyltransferase increased, Any grade (300 mg BID N = 7): 1 (14.3) n (%) | Gamma‐glutamyltransferase increased, Grade ≥3 (300 mg BID N = 7): 0 n (%) | Headache, Any grade (300 mg BID N = 7): 1 (14.3) n (%) | Headache, Grade ≥3 (300 mg BID N = 7): 0 n (%) | Hypokalemia, Any grade (300 mg BID N = 7): 0 n (%) | Hypokalemia, Grade ≥3 (300 mg BID N = 7): 0 n (%) | Hypophosphatemia, Any grade (300 mg BID N = 7): 0 n (%) | Hypophosphatemia, Grade ≥3 (300 mg BID N = 7): 0 n (%) | Insomnia, Any grade (300 mg BID N = 7): 3 (42.9) n (%) | Insomnia, Grade ≥3 (300 mg BID N = 7): 0 n (%) | Leukopenia, Any grade (300 mg BID N = 7): 0 n (%) | Leukopenia, Grade ≥3 (300 mg BID N = 7): 0 n (%) | Lymphopenia, Any grade (300 mg BID N = 7): 0 n (%) | Lymphopenia, Grade ≥3 (300 mg BID N = 7): 0 n (%) | Malaise, Any grade (300 mg BID N = 7): 0 n (%) | Malaise, Grade ≥3 (300 mg BID N = 7): 0 n (%) | Myalgia, Any grade (300 mg BID N = 7): 0 n (%) | Myalgia, Grade ≥3 (300 mg BID N = 7): 0 n (%) | Nasopharyngitis, Any grade (300 mg BID N = 7): 1 (14.3) n (%) | Nasopharyngitis, Grade ≥3 (300 mg BID N = 7): 0 n (%) | Nausea, Any grade (300 mg BID N = 7): 2 (28.6) n (%) | Nausea, Grade ≥3 (300 mg BID N = 7): 0 n (%) | Neutropenia, Any grade (300 mg BID N = 7): 0 n (%) | Neutropenia, Grade ≥3 (300 mg BID N = 7): 0 n (%) | Pharyngitis, Any grade (300 mg BID N = 7): 1 (14.3) n (%) | Pharyngitis, Grade ≥3 (300 mg BID N = 7): 0 n (%) | Pyrexia, Any grade (300 mg BID N = 7): 2 (28.6) n (%) | Pyrexia, Grade ≥3 (300 mg BID N = 7): 0 n (%) | Rash, Any grade (300 mg BID N = 7): 1 (14.3) n (%) | Rash, Grade ≥3 (300 mg BID N = 7): 0 n (%) | Thrombocytopenia, Any grade (300 mg BID N = 7): 0 n (%) | Thrombocytopenia, Grade ≥3 (300 mg BID N = 7): 0 n (%) | Upper respiratory tract inflammation, Any grade (300 mg BID N = 7): 0 n (%) | Upper respiratory tract inflammation, Grade ≥3 (300 mg BID N = 7): 0 n (%) | Vomiting, Any grade (300 mg BID N = 7): 2 (28.6) n (%) | Vomiting, Grade ≥3 (300 mg BID N = 7): 0 n (%) | All AEs, Any grade (320 mg QD N = 3): 3 (100.0) n (%) | All AEs, Grade ≥3 (320 mg QD N = 3): 2 (66.7) n (%) | Anemia, Any grade (320 mg QD N = 3): 0 n (%) | Anemia, Grade ≥3 (320 mg QD N = 3): 0 n (%) | Arthralgia, Any grade (320 mg QD N = 3): 1 (33.3) n (%) | Arthralgia, Grade ≥3 (320 mg QD N = 3): 0 n (%) | Aspartate aminotransferase increased, Any grade (320 mg QD N = 3): 0 n (%) | Aspartate aminotransferase increased, Grade ≥3 (320 mg QD N = 3): 0 n (%) | Constipation, Any grade (320 mg QD N = 3): 1 (33.3) n (%) | Constipation, Grade ≥3 (320 mg QD N = 3): 0 n (%) | Cystitis, Any grade (320 mg QD N = 3): 1 (33.3) n (%) | Cystitis, Grade ≥3 (320 mg QD N = 3): 0 n (%) | Diarrhea, Any grade (320 mg QD N = 3): 1 (33.3) n (%) | Diarrhea, Grade ≥3 (320 mg QD N = 3): 0 n (%) | Dysgeusia, Any grade (320 mg QD N = 3): 0 n (%) | Dysgeusia, Grade ≥3 (320 mg QD N = 3): 0 n (%) | Gamma‐glutamyltransferase increased, Any grade (320 mg QD N = 3): 1 (33.3) n (%) | Gamma‐glutamyltransferase increased, Grade ≥3 (320 mg QD N = 3): 0 n (%) | Headache, Any grade (320 mg QD N = 3): 0 n (%) | Headache, Grade ≥3 (320 mg QD N = 3): 0 n (%) | Hypokalemia, Any grade (320 mg QD N = 3): 0 n (%) | Hypokalemia, Grade ≥3 (320 mg QD N = 3): 0 n (%) | Hypophosphatemia, Any grade (320 mg QD N = 3): 0 n (%) | Hypophosphatemia, Grade ≥3 (320 mg QD N = 3): 0 n (%) | Insomnia, Any grade (320 mg QD N = 3): 0 n (%) | Insomnia, Grade ≥3 (320 mg QD N = 3): 0 n (%) | Leukopenia, Any grade (320 mg QD N = 3): 2 (66.7) n (%) | Leukopenia, Grade ≥3 (320 mg QD N = 3): 2 (66.7) n (%) | Lymphopenia, Any grade (320 mg QD N = 3): 1 (33.3) n (%) | Lymphopenia, Grade ≥3 (320 mg QD N = 3): 1 (33.3) n (%) | Malaise, Any grade (320 mg QD N = 3): 0 n (%) | Malaise, Grade ≥3 (320 mg QD N = 3): 0 n (%)
